Variants at the floor of the assay were thinned out.

To fix the notation:
B1: tRNA (parent)
chain: GUUCCGUUGGCGUAAUGGUAACGCGUCUCCCUCCUAAGGAGAAGACUGCGGGUUCGAGUCCCGUACGGAACG

In this data set the parent is B1. The data set is described as follows: yeast fitness relative to wild type (ratio to wild type); higher = fitter; tRNA-Arg(CCU), competitive growth, 37 C, YPD. The procedure, abridged:
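The tRNA-Arg(CCU) gene variants were made by chemical synthesis with a 3% per-site mutation rate at 69 sites and inserted at the native genomic locus of Saccharomyces cerevisiae. After pooling, the strains were competed in YPD at 37°C for 24 hours in six parallel replicates. Gene amplicons from the start population and each end population were read by 100-nucleotide paired-end sequencing, and Darwinian fitness relative to wild type was taken from genotype frequency changes. Genotypes needed ≥ 100 starting reads, and estimates < 0.5 were set to 0.5.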
For GUUCCGUUGGCGUAAUGGUAACACGUCUCUCUCCUAAGGAGAAGACUGCGGGUUCGAGUCCAGUACGAAACG [G23A C30U C62A G68A], the yeast fitness was 0.575.
Next, GUUCCGUUGGCGUAAUGGUAACACGUCUCCCUCCUAAGGACAAGACUGGGGGUUCGAGUCCCGUACGGAACG [G23A G41C C49G]: 0.854.
For GUUCCGUUGGCGUAAUGGUAACACGUCUCCCUCCUAAGGAGAAGACUGCGGGUUCGAGUCCCGUAAGGAACG [G23A C66A], the yeast fitness stood at 0.535.
In the case of GUUCCGUUGGCGUAAUGGUAACACGUCUCCCUCCUAAGGAGAAGACUGCGGGUUCGAGUCCCGUAGGGAACG [G23A C66G] it was 0.659.
Next, GUUCCGUUGGCGUAAUGGUAACACGUCUCCCUCCUAAGGAGAAGACUGCGGGUUCGAGUCCCGUAUGGAACG [G23A C66U]: 0.824; GUUCCGUUGGCGUAAUGGUAACACGUCUCCCUCCUAAAGAGAAGACUGCGGGUUCGAGUCCCGUACCGAACG [G23A G38A G67C]: at most 0.5; GUUCCGUUGGCGUAAUGGUAACCCGUCUCCCUCCUAAGGAGGAGACUGCGGGUUCGAGUCCCGUACGGAACG [G23C A42G]: 0.575.
Next, GUUCCGUUGGCGUAAUGGUAACACGUCUCCUUGCUAAGGAGAAGACUGCGGGUUCGAGUCCCGUGCGGAACG [G23A C31U C33G A65G]: at most 0.5; GUUCCGUUGGCGUAAUGGUAACCCGUCUCCCUCCUAAGGAGAAGACUGCGGGUUCGAGUCCCGUGAGGAACG [G23C A65G C66A]: at most 0.5; GUUCCGUUGGCGUAAUGGUAACACGUCUCCCUCCUAAGGAGAAGAAUGCGGGUUCGAAUCCCGUACGGAACG [G23A C46A G58A]: 0.566.
With GUUCCGUUGGCGUAAUGGUAACACGCCUUCCUGCUAAGGAGAAGACUGCGGGUUCGAGUCCCGUACGGAACG [G23A U26C C29U C33G], the yeast fitness is at most 0.5.
Next, GUUCCGUUGGCGUAAUGGUAACCAGUCUCGCUCCUAAGGUGAAGACAGCGCGUUCGAGUCCCGUACGGAACG [G23C C24A C30G A40U U47A G51C]: 0.506; GUUCCGUUGGCGUAAUGGUAACACGUCUCCCUCCUAAGGAGAAGACCGUGGGUUCGAGUCCCGUACGGAACG [G23A U47C C49U]: at most 0.5; GUUCCGUUGGCGUAAUGGUAACACCUCUCCCUCCUAAGGAGAAGACUGCGAGUUCGAGUCCCGUACGGAACG [G23A G25C G51A]: 0.661.
With GUUCCGUUGGCGUAAUGGUAACACGUCUCUCUCCUAAGAAGAAGACUGCGGGUUCGAGUGCCGUACGGAACG [G23A C30U G39A C60G], the yeast fitness is at most 0.5.
Next, GUUCCGUUGGCGUAAUGGUAACACGUCUCCCUCCUAAGGAGAAGACUGCGGGUUCGAGUCACGUACGGAUCG [G23A C61A A70U]: at most 0.5; GUUCCGUUGGCGUAAUGGUAACACGUCUCCCUGCUAAGGAGAAGACUGCGGGUUCGAGUCCCGUACGGAUCG [G23A C33G A70U]: at most 0.5; GUUCCGUUGGCGUAAUGGUAACACGUCUCCCUCCUAAGGAGAAGACUGAGGGUUCGAAUCCCGUACGGAACG [G23A C49A G58A]: at most 0.5.
Next, GUUCCGUUGGCGUAAUGGUAACACGUCUCCCUCCUAAGGAGAAGACUGCGGGUUAGAGUCCCGUACGGAACG [G23A C55A]: at most 0.5; GUUCCGUUGGCGUAAUGGUAACCGGUCUCCCUCGUAAGGAGAAGAUUGCGGGUGCGAGUCCCGUACGGAACG [G23C C24G C34G C46U U54G]: at most 0.5; GUUCCGUUGGCGUAAUGGUAACACGUCUCCCUGCUAAGGAGAAGACUGCGGGUUCGAGUCCCGUACGGCACG [G23A C33G A69C]: at most 0.5.
In the case of GUUCCGUUGGCGUAAUGGUAACACGGCUCCCUCCUAAGGCGAAGAGUGCGGGUUCGAGUGCCGUACGGAACG [G23A U26G A40C C46G C60G] it was at most 0.5; in that of GUUCCGUUGGCGUAAUGGUAACACGUCUCCCUCCUAAGGAGAAGACUGUGGGUUCGAGUCCCAUCCGGAACG [G23A C49U G63A A65C], at most 0.5.
As to GUUCCGUUGGCGUAAUGGUAACACGUCUCCCUCCUAAGGAGAAGACAGCGGGUUCGAGUCCCGAACGGAACG [G23A U47A U64A], the yeast fitness is at most 0.5.
Next, GUUCCGUUGGCGUAAUGGUAACACGUCUCCCUCCUAAGGAGAAGACAGCGGGUUCGAGUCCCGUACGGAACG [G23A U47A]: 0.796; GUUCCGUUGGCGUAAUGGUAACCCGUCUCCCUCCUUAGGAGAAGACUGCGGCUUCGAGUCCCGUACGGAACG [G23C A36U G52C]: at most 0.5.
Consider GUUCCGUUGGCGUAAUGGUAACACGUCUCCCUCCUAAGGAGAAGACUGCGGGUUCGAGUCCUGUACGGUACG [G23A C62U A69U], for which the yeast fitness was determined as 0.642.
In the case of GUUCCGUUGGCGUAAUGGUAACACGUCUCCCUCCUAAGGAGAAGACUGCGGGGUCGAGUCCCGUACGGAACG [G23A U53G] it was at most 0.5; in that of GUUCCGUUGGCGUAAUGGUAACCCGUCUCCCUCCUAAGGAGAAGACUGCGGGUUCGAGUCCCGUUCGGAACG [G23C A65U], 0.585.
In the case of GUUCCGUUGGCGUAAUGGUAACCAGUCUCCCUCCUAAGGAGAAGACUGCAGGUUCGAGUCCCGUACGGAUCG [G23C C24A G50A A70U] it was at most 0.5; in that of GUUCCGUUGGCGUAAUGGUAACCCGUCUCCCUCCUAAGGAGUGGACUGCGGGUUCGAGUCCCGUUCGGAACG [G23C A42U A43G A65U], at most 0.5.
In the case of GUUCCGUUGGCGUAAUGGUAACCCGUCUCCCUCCUACGGAGAAGGCUGGGGGUUCGAGUCCCGUACGGAACG [G23C A37C A45G C49G] it was 0.671; in that of GUUCCGUUGGCGUAAUGGUAACACGUCUCCCUCCCAAGGAGAAGACUGCGGGUUCGAGUCCCGUACGGAACG [G23A U35C], 0.572.
With GUUCCGUUGGCGUAAUGGUAACCCGUCUCCCUCCUAAGGAGAUGACUGCGGGUUCGAGUCCCGUACGGAACG [G23C A43U], the yeast fitness turned out to be 0.733.
In the case of GUUCCGUUGGCGUAAUGGUAACCAGUCUCCCUCCUAAAGAGAAGACUGCGGGUUCGAGUCCAGUACGGGACG [G23C C24A G38A C62A A69G] it was at most 0.5; in that of GUUCCGUUGGCGUAAUGGUAACCGGUCUCCCUGCUAAGGUGAAGACUGCGGGUUCGAGUCCCGUACGGAGCG [G23C C24G C33G A40U A70G], at most 0.5; in that of GUUCCGUUGGCGUAAUGGUAACACGUCUCCCUGCUAAGGAGAAGACUGCGGGUUCGAGUCCAGUACGGAACG [G23A C33G C62A], 0.742.
Next, GUUCCGUUGGCGUAAUGGUAACACGACAGCCUCCUAAGGAGAAGACUGCGGGUUCGAGUCCCGUACGGAACG [G23A U26A U28A C29G]: at most 0.5.

For the origin of these results see the RNAGym collection of RNA variant scans (doi:10.1126/science.aae0568).
